What was measured:
[1] = molecular target: T1, Amine oxidase [flavin-containing] B (Homo sapiens, UniProt P27338); assay: Inhibition of recombinant human MAO-B assessed as inhibition of kynuramine conversion to fluorescent metabolite 4-hydroxyquinoline after 20 mins by fluorescence spectrophotometry
T1 sequence (P27338 whole entry): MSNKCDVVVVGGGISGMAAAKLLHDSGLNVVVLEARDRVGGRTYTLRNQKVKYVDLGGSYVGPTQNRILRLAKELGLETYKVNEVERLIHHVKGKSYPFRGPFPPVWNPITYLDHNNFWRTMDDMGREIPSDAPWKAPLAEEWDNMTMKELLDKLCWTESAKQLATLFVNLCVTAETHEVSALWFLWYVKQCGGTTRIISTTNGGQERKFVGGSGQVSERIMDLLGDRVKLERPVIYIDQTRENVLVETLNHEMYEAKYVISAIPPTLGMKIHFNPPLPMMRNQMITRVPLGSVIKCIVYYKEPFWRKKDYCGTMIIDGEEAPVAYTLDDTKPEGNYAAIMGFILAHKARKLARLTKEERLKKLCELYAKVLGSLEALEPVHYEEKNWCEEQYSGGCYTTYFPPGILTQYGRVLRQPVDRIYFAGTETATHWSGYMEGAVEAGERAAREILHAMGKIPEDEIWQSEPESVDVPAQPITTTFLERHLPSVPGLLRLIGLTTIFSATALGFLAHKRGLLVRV
How it was run: (§1)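 IC50 values were read from sigmoidal concentration–inhibition curves of enzyme activity plotted against log inhibitor concentration.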

[2] = organism: Homo sapiens; assay: Selectivity index, ratio of IC50 for recombinant human MAO-A to IC50 for recombinant human MAO-B
How it was run: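 The index was calculated as IC50(MAO-A)/IC50(MAO-B), giving selectivity for the MAO-B isoform.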

[3] = molecular target: T2, Amine oxidase [flavin-containing] A (Homo sapiens, UniProt P21397); assay: Inhibition of recombinant human MAO-A assessed as inhibition of kynuramine conversion to fluorescent metabolite 4-hydroxyquinoline after 20 mins by fluorescence spectrophotometry; how it was run: as §1
T2 sequence (P21397 whole entry): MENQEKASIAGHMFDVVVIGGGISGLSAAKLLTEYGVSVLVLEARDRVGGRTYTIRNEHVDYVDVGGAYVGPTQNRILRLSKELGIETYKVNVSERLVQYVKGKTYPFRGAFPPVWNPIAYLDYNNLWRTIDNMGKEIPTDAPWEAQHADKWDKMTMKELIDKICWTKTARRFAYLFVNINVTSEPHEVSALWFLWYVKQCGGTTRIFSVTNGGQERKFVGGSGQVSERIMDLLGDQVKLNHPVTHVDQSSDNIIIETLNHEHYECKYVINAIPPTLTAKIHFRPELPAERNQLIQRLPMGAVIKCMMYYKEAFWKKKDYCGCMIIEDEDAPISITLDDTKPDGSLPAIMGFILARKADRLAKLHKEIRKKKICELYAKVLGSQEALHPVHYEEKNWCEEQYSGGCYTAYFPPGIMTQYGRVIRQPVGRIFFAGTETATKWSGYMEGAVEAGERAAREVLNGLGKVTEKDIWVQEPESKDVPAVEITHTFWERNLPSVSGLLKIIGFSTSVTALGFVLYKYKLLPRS

[4] = molecular target: T1, Amine oxidase [flavin-containing] B; assay: Inhibition of recombinant human MAO-B assessed as inhibition of kynuramine conversion to fluorescent metabolite 4-hydroxyquinoline at 100 uM after 20 mins by fluorescence spectrophotometry
[5] = molecular target: T1, Amine oxidase [flavin-containing] B; assay: Reversible inhibition of recombinant human MAO-B using kynuramine as substrate assessed as residual activity at 100 times IC50 preincubated for 30 mins followed by 100 fold dilution measured after 20 mins by fluorescence spectrophotometry relative to control
[6] = molecular target: T2, Amine oxidase [flavin-containing] A; assay: Inhibition of recombinant human MAO-A assessed as inhibition of kynuramine conversion to fluorescent metabolite 4-hydroxyquinoline at 100 uM after 20 mins by fluorescence spectrophotometry

| SMILES | IC50 [1] [µM] | Ratio IC50 [2] | IC50 [3] [µM] | inhibition (INH) [4] | Activity [5] [%] | inhibition (INH) [6] |
| --- | --- | --- | --- | --- | --- | --- |
| O=C1CCc2ccc(OCCc3ccccc3)cc2N1 | 0.191 | 281 | 53.7 |  |  |  |
| O=C1CCc2ccc(O)cc2N1 |  |  | 183 | Not Active |  |  |
| O=C1CCc2ccc(OCc3ccccc3)cc2N1 | 0.038 | 2380 | 90.4 |  |  |  |
| O=C1CCc2cc(OCc3cccc(Cl)c3)ccc2N1 | 0.62 | 82 | 50.6 |  |  |  |
| O=C1CCc2cc(O)ccc2N1 | 201 | 0.8 | 161 |  |  |  |
| O=C1CCc2ccc(OCc3cccc(Cl)c3)cc2N1 |  |  |  |  |  | Not Active |
| O=C1CCc2cc(OCc3ccccc3)ccc2N1 | 4.01 | 6 | 25.3 |  |  |  |

More lines, now with the values ahead:

| IC50 [1] [µM] | Ratio IC50 [2] | IC50 [3] [µM] | inhibition (INH) [4] | Activity [5] [%] | inhibition (INH) [6] | SMILES |
| --- | --- | --- | --- | --- | --- | --- |
| 0.284 | 69 | 19.7 |  |  |  | O=C1CCc2cc(OCCCc3ccccc3)ccc2N1 |
|  |  | 7.98 |  | 36 |  | O=C1CCc2ccc(OCc3cccc(Br)c3)cc2N1 |
| 0.13 | 173 | 22.5 |  |  |  | O=C1CCc2ccc(OCCCc3ccccc3)cc2N1 |
| 2.33 | 10 | 22.5 |  |  |  | O=C1CCc2cc(OCCc3ccccc3)ccc2N1 |
| 0.086 | 144 | 12.4 |  |  |  | O=C1CCc2cc(OCc3cccc(Br)c3)ccc2N1 |
